The term Ki denotes the equilibrium dissociation constant of an inhibitor or competing ligand from its target. The IC50 is the midpoint of a concentration-inhibition curve. Low values mean greater potency, high ones weaker potency.

Positions of bridges follow the written chain, without caps; N, C: chain ends. Non-standard residues stand in square brackets, D forms with d. Residues, ends and D or L forms follow the SMILES beside them. Phe(4-NO2) = N[C@@H](Cc1ccc([N+](=O)[O-])cc1)C(=O)O; dDip = N[C@@H](C(=O)O)C(c1ccccc1)c1ccccc1; Dip = N[C@H](C(=O)O)C(c1ccccc1)c1ccccc1; 2Nal = N[C@@H](Cc1ccc2ccccc2c1)C(=O)O; d2Nal = N[C@H](Cc1ccc2ccccc2c1)C(=O)O; 3Pal = N[C@@H](Cc1cccnc1)C(=O)O

These results are taken from ChEMBL document CHEMBL1131316, “Potent antagonists of somatostatin: synthesis and biology” (J Med Chem, 1998).

The target of experiment [1] is Somatostatin receptor type 2 (Homo sapiens, UniProt P30874). The experiment is described as follows: Binding affinity towards cloned human somatostatin 2 (hsst) receptor. The method in brief:
(§1)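 Membranes from CHO-K1 cells stably transfected with the human receptor subtype (calcium phosphate transfection, G418 selection), homogenised and washed in Tris-HCl. Separated by filtration on PEI-soaked GF/C filters; nonspecific binding with 1.0 µM SRIF.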

For experiment [2], the target named is Somatostatin receptor type 1 (Homo sapiens, UniProt P30872). The experiment is described as follows: Binding affinity towards cloned human somatostatin 1 (hsst) receptor. The method in brief: as §1
Sequence of Somatostatin receptor type 1 (P30872 whole entry): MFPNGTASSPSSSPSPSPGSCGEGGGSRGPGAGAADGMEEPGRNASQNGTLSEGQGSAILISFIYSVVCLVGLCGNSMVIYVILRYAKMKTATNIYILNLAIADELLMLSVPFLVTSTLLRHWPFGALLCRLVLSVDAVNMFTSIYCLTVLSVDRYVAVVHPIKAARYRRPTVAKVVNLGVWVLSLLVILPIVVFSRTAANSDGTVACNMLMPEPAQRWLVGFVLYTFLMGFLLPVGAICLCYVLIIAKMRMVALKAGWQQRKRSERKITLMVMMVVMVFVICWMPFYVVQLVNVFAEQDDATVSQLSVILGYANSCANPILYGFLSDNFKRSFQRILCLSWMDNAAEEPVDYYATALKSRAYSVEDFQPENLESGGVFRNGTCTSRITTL
The target of experiment [3] is Somatostatin receptor type 3 (Homo sapiens, UniProt P32745). The experiment is described as follows: Binding affinity towards cloned human somatostatin 3 (hsst) receptor. In outline:
as §1

The target in experiment [4] is Somatostatin receptor type 5 (Homo sapiens, UniProt P35346). The experiment is described as follows: Binding affinity towards cloned human somatostatin 5 (hsst) receptor. In outline: as §1
Sequence of Somatostatin receptor type 5 (P35346 whole entry): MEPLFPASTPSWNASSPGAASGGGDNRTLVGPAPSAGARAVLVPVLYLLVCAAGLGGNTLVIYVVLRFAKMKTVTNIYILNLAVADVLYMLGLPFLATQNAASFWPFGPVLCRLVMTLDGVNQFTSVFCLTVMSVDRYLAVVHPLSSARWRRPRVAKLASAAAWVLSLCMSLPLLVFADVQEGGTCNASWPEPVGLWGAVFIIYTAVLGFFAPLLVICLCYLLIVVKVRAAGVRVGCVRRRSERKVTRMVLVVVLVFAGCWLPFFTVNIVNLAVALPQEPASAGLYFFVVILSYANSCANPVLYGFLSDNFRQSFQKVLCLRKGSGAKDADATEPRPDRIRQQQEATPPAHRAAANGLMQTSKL
For experiment [5], the target named is Somatostatin receptor type 4 (Homo sapiens, UniProt P31391). The experiment is described as follows: Binding affinity towards cloned human somatostatin 4 (hsst) receptor.
Sequence of Somatostatin receptor type 4 (P31391 whole entry): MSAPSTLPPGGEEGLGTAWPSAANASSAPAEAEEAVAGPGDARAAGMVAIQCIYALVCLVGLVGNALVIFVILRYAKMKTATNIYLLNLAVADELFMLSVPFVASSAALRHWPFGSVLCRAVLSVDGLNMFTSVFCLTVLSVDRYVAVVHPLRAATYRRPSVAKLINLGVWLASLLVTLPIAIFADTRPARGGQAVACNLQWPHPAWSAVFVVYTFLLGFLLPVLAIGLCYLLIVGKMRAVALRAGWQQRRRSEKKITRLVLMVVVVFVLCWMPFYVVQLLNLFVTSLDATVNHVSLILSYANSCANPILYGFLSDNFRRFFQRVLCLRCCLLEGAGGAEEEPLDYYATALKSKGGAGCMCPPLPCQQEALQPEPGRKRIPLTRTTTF

Sequence of Somatostatin receptor type 2 (P30874 whole entry): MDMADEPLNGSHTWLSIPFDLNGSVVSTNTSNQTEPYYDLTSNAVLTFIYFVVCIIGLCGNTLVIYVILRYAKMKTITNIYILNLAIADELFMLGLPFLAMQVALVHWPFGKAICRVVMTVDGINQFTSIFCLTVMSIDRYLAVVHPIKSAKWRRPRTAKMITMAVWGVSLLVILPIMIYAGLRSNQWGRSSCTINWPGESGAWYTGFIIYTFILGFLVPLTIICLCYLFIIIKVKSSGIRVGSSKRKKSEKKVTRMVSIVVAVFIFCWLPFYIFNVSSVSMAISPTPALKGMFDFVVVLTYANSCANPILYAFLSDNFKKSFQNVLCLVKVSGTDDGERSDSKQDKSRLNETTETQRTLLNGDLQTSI
Sequence of Somatostatin receptor type 3 (P32745 whole entry): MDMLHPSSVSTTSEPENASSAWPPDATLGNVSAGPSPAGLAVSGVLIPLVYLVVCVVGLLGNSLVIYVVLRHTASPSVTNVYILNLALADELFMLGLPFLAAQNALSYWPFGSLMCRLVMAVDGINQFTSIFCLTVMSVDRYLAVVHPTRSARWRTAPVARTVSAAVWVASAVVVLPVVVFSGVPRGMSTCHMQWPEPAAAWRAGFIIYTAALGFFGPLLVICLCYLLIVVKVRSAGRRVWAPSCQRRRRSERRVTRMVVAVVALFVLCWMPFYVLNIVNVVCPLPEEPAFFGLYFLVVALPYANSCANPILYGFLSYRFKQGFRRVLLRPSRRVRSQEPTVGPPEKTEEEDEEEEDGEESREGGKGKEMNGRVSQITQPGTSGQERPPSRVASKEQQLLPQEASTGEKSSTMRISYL

Take `CC(C)[C@@H]1NC(=O)[C@H](CCCCN)NC(=O)[C@@H](Cc2c[nH]c3ccccc23)NC(=O)[C@H](Cc2ccc(O)cc2)NC(=O)[C@H](NC(=O)[C@H](N)Cc2ccc3ccccc3c2)CSSC[C@@H](C(=O)N[C@H](C(N)=O)[C@@H](C)O)NC1=O`: in experiment [1], the affinity corresponds to a Ki of 306 nM. Moreover, in experiment [2], the IC50 is 1580 nM.

`CC(C)[C@@H]1NC(=O)[C@H](CCCCN)NC(=O)[C@@H](Cc2c[nH]c3ccccc23)NC(=O)[C@H](Cc2ccc(O)cc2)NC(=O)[C@@H](NC(=O)[C@H](N)Cc2ccc3ccccc3c2)CSSC[C@H](C(=O)N[C@H](C(N)=O)[C@@H](C)O)NC1=O` yielded a Ki in experiment [1] of 350 nM. For the same molecule, the IC50 in experiment [3] stood at 1000 nM; in experiment [2], 4840 nM.

Regarding `CC(C)[C@@H]1NC(=O)[C@H](CCCCN)NC(=O)[C@@H](Cc2c[nH]c3ccccc23)NC(=O)[C@H](Cc2ccc(O)cc2)NC(=O)[C@H](NC(=O)[C@@H](N)Cc2ccc3ccccc3c2)CSSC[C@@H](C(=O)N[C@@H](Cc2ccc3ccccc3c2)C(N)=O)NC1=O`, the Ki in experiment [1] was 37.6 nM; in experiment [4], 302 nM. Further, the IC50 in experiment [3] worked out at 161 nM; in experiment [5] it was 1000 nM; in experiment [2] it was 2000 nM.

As for `CC(C)[C@H](NC(=O)[C@H](CCCCN)NC(=O)[C@@H](Cc1c[nH]c2ccccc12)NC(=O)[C@H](Cc1ccc(O)cc1)NC(=O)[C@@H](Cc1ccc(Cl)cc1)NC(=O)[C@@H](N)Cc1ccccc1)C(=O)N[C@@H](Cc1ccccc1)C(=O)N[C@H](C(N)=O)[C@@H](C)O`, the Ki in experiment [1] stood at 797 nM; in experiment [4], 2740 nM. The figures for the IC50 in experiment [3], in experiment [5] and in experiment [2] were 648 nM, 1000 nM and 1000 nM, respectively.

Consider `C[C@@H](O)[C@H](NC(=O)[C@H](Cc1ccccc1)NC(=O)[C@@H](NC(=O)[C@H](CCCCN)NC(=O)[C@@H](Cc1c[nH]c2ccccc12)NC(=O)[C@H](Cc1ccc(O)cc1)NC(=O)[C@@H](Cc1ccccc1)NC(=O)[C@@H](N)Cc1ccccc1)[C@@H](C)O)C(N)=O`, for which the Ki worked out at 445 nM in experiment [1] and 1180 nM in experiment [4]. The IC50 in experiment [3] is 216 nM; in experiment [5], 1000 nM; in experiment [2] it was 1000 nM.

As for `CC(C)[C@@H]1NC(=O)[C@H](CCCCN)NC(=O)[C@@H](Cc2c[nH]c3ccccc23)NC(=O)[C@H](Cc2ccc(O)cc2)NC(=O)[C@H](NC(=O)[C@H](N)Cc2ccccc2)C(C)(C)SSC[C@@H](C(=O)N[C@H](C(N)=O)[C@@H](C)O)NC1=O`, the Ki in experiment [1] was found to be 2550 nM. Besides, the IC50 in experiment [3] was found to be 821 nM; in experiment [5] it was 1000 nM; in experiment [2] it was 1000 nM.

On to `CC(=O)N[C@@H]1CSSC[C@@H](C(=O)N[C@H](C(N)=O)[C@@H](C)O)NC(=O)[C@H](C(C)C)NC(=O)[C@H](CCCCN)NC(=O)[C@@H](Cc2c[nH]c3ccccc23)NC(=O)[C@H](Cc2ccc(O)cc2)NC1=O`, for which the Ki in experiment [1] and in experiment [4] was 1000 nM each time. Further, the IC50 in experiment [3], in experiment [5] and in experiment [2] was 1000 nM throughout.

`CC[C@@H]1NC(=O)[C@H](CCCCN)NC(=O)[C@@H](Cc2c[nH]c3ccccc23)NC(=O)[C@H](Cc2ccc(O)cc2)NC(=O)[C@H](NC(=O)[C@H](N)Cc2ccccc2)CSSC[C@@H](C(=O)N[C@H](C(N)=O)[C@@H](C)O)NC1=O` returned a Ki in experiment [1] of 183 nM. The IC50 in experiment [3] was 140 nM; in experiment [5], 1000 nM; in experiment [2] it was 1000 nM.

In experiment [1], `CC(C)[C@@H]1NC(=O)[C@H](CCCCN)NC(=O)[C@@H](Cc2c[nH]c3ccccc23)NC(=O)[C@H](Cc2ccc(O)cc2)NC(=O)[C@H](NC(=O)[C@@H](N)Cc2ccc3ccccc3c2)CSSC[C@@H](C(=O)N[C@H](C(N)=O)[C@@H](C)O)NC1=O` came in with a Ki of 118 nM. Moreover, the IC50 came out at 733 nM in experiment [3] and 2160 nM in experiment [2].

`C[C@@H](O)[C@@H]1NC(=O)[C@H](CCCCN)NC(=O)[C@@H](Cc2c[nH]c3ccccc23)NC(=O)[C@H](Cc2ccccc2)NC(=O)[C@H](Cc2ccccc2)NC(=O)[C@H](N)CSSC[C@H](C(N)=O)NC(=O)[C@H](Cc2ccccc2)NC1=O`: the results for the Ki in experiment [1] and in experiment [4] were 34.8 nM and 28 nM, respectively. In addition, the IC50 came to 5.6 nM in experiment [3] and 723 nM in experiment [2].

In the case of `C[C@@H](O)[C@H](NC(=O)[C@@H]1CSSC[C@@H](NC(=O)[C@H](N)Cc2ccccc2)C(=O)N[C@@H](Cc2cccnc2)C(=O)N[C@H](Cc2c[nH]c3ccccc23)C(=O)N[C@@H](CCCCN)C(=O)N[C@@H]([C@@H](C)O)C(=O)N1)C(N)=O`, the figures for the Ki in experiment [1] and in experiment [4] were 566 nM and 1000 nM, respectively. Besides, the IC50 is 1360 nM in experiment [3], 1000 nM in experiment [5] and 1000 nM in experiment [2].

`CC(C)NC(=O)[C@@H]1CSSC[C@@H](NC(=O)[C@@H](N)Cc2ccc3ccccc3c2)C(=O)N[C@@H](Cc2ccc(O)cc2)C(=O)N[C@H](Cc2c[nH]c3ccccc23)C(=O)N[C@@H](CCCCN)C(=O)N[C@@H](C(C)C)C(=O)N1` showed an inhibitory constant (Ki) in experiment [1] of 435 nM. For the same molecule, the IC50 in experiment [3] came out at 1230 nM; in experiment [5], 1000 nM; in experiment [2] it was 1000 nM.

As for `CC(C)[C@H](NC(=O)[C@H](CCCCN)NC(=O)[C@@H](Cc1c[nH]c2ccccc12)NC(=O)[C@H](Cc1ccc(O)cc1)NC(=O)[C@@H](Cc1ccc(Cl)cc1)NC(=O)[C@H](N)Cc1ccc2ccccc2c1)C(=O)N[C@@H](Cc1ccccc1)C(=O)N[C@@H](Cc1ccc2ccccc2c1)C(N)=O`, the Ki in experiment [1] came out at 526 nM; in experiment [4], 178 nM. Also, the IC50 in experiment [3] was 619 nM; in experiment [5], 1000 nM; in experiment [2] it was 1000 nM.

As for `CC(C)[C@@H]1NC(=O)[C@H](CCCCN)NC(=O)[C@@H](Cc2c[nH]c3ccccc23)NC(=O)[C@H](Cc2ccc(O)cc2)NC(=O)[C@@H](C)N(C)C(=O)[C@H](Cc2ccccc2)NC1=O`, the Ki in experiment [4] turned out to be 1000 nM. Further, the IC50 in experiment [3] turned out to be 404 nM; in experiment [2], 1000 nM.

Consider `CC(C)[C@H](NC(=O)[C@H](CCCCN)NC(=O)[C@@H](Cc1c[nH]c2ccccc12)NC(=O)[C@H](Cc1ccc(O)cc1)NC(=O)[C@@H](Cc1ccc(Cl)cc1)NC(=O)[C@@H](N)Cc1ccc2ccccc2c1)C(=O)N[C@@H](Cc1ccccc1)C(=O)N[C@@H](Cc1ccc2ccccc2c1)C(N)=O`, for which the Ki turned out to be 1000 nM in experiment [1] and 1960 nM in experiment [4]. Besides, the IC50 in experiment [3] came out at 1610 nM; in experiment [5] it was 1000 nM; in experiment [2], 1000 nM.

For the molecule `CC(C)[C@@H]1NC(=O)[C@H](CCCCN)NC(=O)[C@@H](Cc2c[nH]c3ccccc23)NC(=O)[C@H](Cc2ccc(O)cc2)NC(=O)[C@H](NC(=O)[C@H](N)Cc2ccc3ccccc3c2)CSSC[C@@H](C(=O)N[C@H](Cc2ccc3ccccc3c2)C(N)=O)NC1=O`, the figures for the Ki in experiment [1] and in experiment [4] were 82.9 nM and 358 nM, respectively. Further, the IC50 was determined as 1080 nM in experiment [3], 1000 nM in experiment [5] and 1660 nM in experiment [2].

As to `CC(C)[C@@H]1NC(=O)[C@H](CCCCN)NC(=O)[C@@H](Cc2c[nH]c3ccccc23)NC(=O)[C@H](Cc2ccc(O)cc2)NC(=O)[C@H](NC(=O)[C@@H](N)Cc2c[nH]c3ccccc23)CSSC[C@@H](C(=O)N[C@H](Cc2ccc3ccccc3c2)C(N)=O)NC1=O` (H-W[dC]Y[dW]KVC[d2Nal]-NH2; disulfide 2-7), the Ki in experiment [1] turned out to be 77.2 nM; in experiment [4] it was 221 nM. In addition, the IC50 in experiment [3] stood at 649 nM; in experiment [5] it was 1000 nM; in experiment [2], 588 nM.

The molecule `CC(C)[C@@H]1NC(=O)[C@H](CCCCN)NC(=O)[C@@H](Cc2c[nH]c3ccccc23)NC(=O)[C@H](Cc2c[nH]cn2)NC(=O)[C@H](NC(=O)[C@@H](N)Cc2ccc3ccccc3c2)CSSC[C@@H](C(=O)N[C@@H](C(N)=O)C(c2ccccc2)c2ccccc2)NC1=O` (H-[2Nal][dC]H[dW]KVC[dDip]-NH2; disulfide 2-7) returned a Ki in experiment [4] of 1000 nM. For the same molecule, the IC50 amounted to 1200 nM in experiment [3], 1000 nM in experiment [5] and 1090 nM in experiment [2].

Take `CC(C)[C@@H]1NC(=O)[C@H](CCCCN)NC(=O)[C@@H](Cc2c[nH]c3ccccc23)NC(=O)[C@H](Cc2cccnc2)NC(=O)[C@H](NC(=O)[C@@H](N)Cc2ccc3ccccc3c2)CSSC[C@@H](C(=O)N[C@H](C(N)=O)C(c2ccccc2)c2ccccc2)NC1=O` (H-[2Nal][dC][3Pal][dW]KVC[Dip]-NH2; disulfide 2-7): the Ki in experiment [1] stood at 355 nM; in experiment [4], 1000 nM. The half-inhibitory concentration (IC50) in experiment [3] was determined as 903 nM; in experiment [5] it was 1000 nM; in experiment [2], 1000 nM.

Regarding `CC(C)[C@@H]1NC(=O)[C@H](CCCCN)NC(=O)[C@@H](Cc2c[nH]c3ccccc23)NC(=O)[C@H](Cc2ccc(O)cc2)NC(=O)[C@H](NC(=O)[C@@H](N)Cc2ccc([N+](=O)[O-])cc2)CSSC[C@@H](C(=O)N[C@@H](Cc2ccc(O)cc2)C(N)=O)NC1=O` (H-[Phe(4-NO2)][dC]Y[dW]KVCY-NH2; disulfide 2-7), the Ki in experiment [1] turned out to be 23.4 nM; in experiment [4], 101 nM. Also, the IC50 amounted to 177 nM in experiment [3], 632 nM in experiment [5] and 3220 nM in experiment [2].

On to `CC(C)[C@@H]1NC(=O)[C@H](CCCCN)NC(=O)[C@@H](Cc2c[nH]c3ccccc23)NC(=O)[C@H](Cc2cccnc2)NC(=O)[C@H](NC(=O)[C@@H](N)Cc2ccc([N+](=O)[O-])cc2)CSSC[C@@H](C(=O)N[C@@H](Cc2ccc(O)cc2)C(N)=O)NC1=O` (H-[Phe(4-NO2)][dC][3Pal][dW]KVCY-NH2; disulfide 2-7), for which the figures for the Ki in experiment [1] and in experiment [4] were 35.3 nM and 529 nM, respectively. Further, the values for the IC50 in experiment [3], in experiment [5] and in experiment [2] were 235 nM, 757 nM and 245 nM, respectively.

On to `CC(C)[C@@H]1NC(=O)[C@H](CCCCN)NC(=O)[C@@H](Cc2c[nH]c3ccccc23)NC(=O)[C@H](Cc2ccc(O)cc2)NC(=O)[C@@H](NC(=O)[C@H](N)Cc2ccc3ccccc3c2)CSSC[C@H](C(=O)N[C@@H](Cc2ccc3ccccc3c2)C(N)=O)NC1=O` (stereo in doubt; 27), for which the Ki in experiment [1] was 139 nM. Further, the IC50 in experiment [3], in experiment [5] and in experiment [2] was 1000 nM throughout.
